Read-outs that look alike come from different tables or passages of the source. Values belong to the substance of their own block, whether it stands above or below them.
Tests used:
[1] = test system: HsCen1 (full-length human centrin 1); test: ITC, peptide binding to full-length HsCen1; conditions: centrin 1; +Ca2+ versus EDTA
Procedure, shortened: (§1)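 Recombinant human centrin (full-length or C-terminal domain; Asp variants made by double-PCR mutagenesis) was expressed in E. coli BL21(DE3), heat-treated at 63 °C, then purified by ion-exchange, phenyl and gel-filtration chromatography. ITC at 30 °C: 10 μM centrin titrated with 100 μM N-acetylated, C-amidated peptide in 50 mM MOPS, 100 mM NaCl, pH 7.5, plus 1 mM CaCl₂ or 2 mM EDTA. Dilution heats subtracted; data fitted for n, Ka and ΔH.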

C-HsCen1-T138D = test: ITC, peptide binding to C-HsCen1-T138D; parameters: species or system human; conditions: EDTA; C-HsCen1-T138D versus C-HsCen1
Procedure, shortened: as §1

C-HsCen2-S158D = test: ITC, peptide binding to C-HsCen2 S158D; parameters: species or system human; conditions: absence of Ca2+; versus C-HsCen2 wild type
Procedure, shortened: as §1

C-HsCen2-T138D = test: ITC, peptide binding to C-HsCen2 T138D; parameters: species or system human; conditions: versus C-HsCen2 wild type
Procedure, shortened: as §1

[2] = test system: HsC1P (human centrin 1 phosphorylated by CK2 at T138); test: ITC, peptide binding to CK2-phosphorylated HsCen1; conditions: EDTA / absence of Ca2+; phosphorylated versus unphosphorylated centrin 1
[3] = test system: HsCen1-T138D (phosphomimetic human centrin 1); test: ITC, peptide binding to HsCen1-T138D; conditions: EDTA; HsCen1-T138D versus HsCen1
C-HsCen2 T138D-S158D = test: ITC, peptide binding to C-HsCen2 T138D-S158D; parameters: species or system human; conditions: versus C-HsCen2 wild type
Procedure, shortened: as §1

C-HsCen1-T138E = test: ITC, peptide binding to C-HsCen1-T138E; parameters: species or system human; conditions: C-HsCen1-T138E versus C-HsCen1; +Ca2+ (Fig. S3)
Procedure, shortened: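 Binding measured by ITC at 30 °C. Cell contained E. coli-expressed, heat-treated, chromatographically purified centrin at 10 μM. N-acetylated, C-amidated target peptide at 100 μM was injected in 8–10 μL steps. Buffer was 50 mM MOPS, 100 mM NaCl, pH 7.5 with 1 mM CaCl₂. The first 2 μL injection was discarded. Baseline-corrected integrated heats were fitted for n, Ka and ΔH. Peptide-into-buffer injections gave dilution heat.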

[4] = biological target: C-terminal domain of human centrin 1 T138E (human); test: ITC
[5] = biological target: C-terminal domain of human centrin 1 T138D (human); test: ITC
[6] = biological target: C-terminal domain of human centrin 1 T138E (human); test: ITC; remark: listed apart in the source
[7] = biological target: C-terminal domain of human centrin 1 T138D (human); test: ITC; remark: listed apart in the source

- factor of increase of binding by the presence of Ca2+ [1]: 5
- factor of decrease of affinity by the T138D mutation (C-HsCen1-T138D): 2
- factor of reduction of affinity by the S158D mutation (C-HsCen2-S158D): 3.7
- factor of reduction of affinity by the T138D mutation (C-HsCen2-T138D; absence of Ca2+): 3
- factor of reduction of affinity by the T138D mutation (C-HsCen2-T138D; presence of Ca2+): 2
- factor of reduction of binding by phosphorylation at T138 [2]: 10
- factor of reduction of binding by the T138D phosphomimetic mutation [3]: 4
- factor of reduction of affinity by the T138D-S158D double mutation (C-HsCen2 T138D-S158D; absence of Ca2+): 9
- factor of reduction of affinity by the T138D-S158D double mutation (C-HsCen2 T138D-S158D; presence of Ca2+): 2
Substance: 846-NWKLLAKGLLIRERLKR-863 [P17-XPC]

- factor of decrease of affinity by the T138E mutation (C-HsCen1-T138E): 7
Substance: 325-MAVATGSWDSFLKIWN-340 [Trd]

- Ka [4]: 430000 M⁻¹
- dH [4]: -32.6 kcal/mol
- Ka [5]: 4.55e+06 M⁻¹
- dH [5]: -30.2 kcal/mol
- Ka [6]: 9.03e+06 M⁻¹
- Ka [7]: 3.34e+07 M⁻¹
- dH [7]: -23.6 kcal/mol
Substance: P17-XPC, 17-residue peptide of human XPC

Reference: publication PMC4050191 (FEBS Open Bio, 2014)
